Results from article PMC4652583 (Organic letters, 2012).
Blank lines part the entries; values can stand above or below the molecule they belong to. Ends that are not written are not given here.

Columns and labels:
myeloma and lymphoma = settings: in clinical trials for myeloma and lymphoma; ref [9]; cited from earlier work
Nedd8 E1 = settings: ref [8]; cited from earlier work
Ube1 [1] = target: T1, Ube1 (Homo sapiens, UniProt P22314); assay: ATP-PPi exchange kinetics catalyzed by Ube1; assay type: biochemical
T1 sequence (P22314 1-1058): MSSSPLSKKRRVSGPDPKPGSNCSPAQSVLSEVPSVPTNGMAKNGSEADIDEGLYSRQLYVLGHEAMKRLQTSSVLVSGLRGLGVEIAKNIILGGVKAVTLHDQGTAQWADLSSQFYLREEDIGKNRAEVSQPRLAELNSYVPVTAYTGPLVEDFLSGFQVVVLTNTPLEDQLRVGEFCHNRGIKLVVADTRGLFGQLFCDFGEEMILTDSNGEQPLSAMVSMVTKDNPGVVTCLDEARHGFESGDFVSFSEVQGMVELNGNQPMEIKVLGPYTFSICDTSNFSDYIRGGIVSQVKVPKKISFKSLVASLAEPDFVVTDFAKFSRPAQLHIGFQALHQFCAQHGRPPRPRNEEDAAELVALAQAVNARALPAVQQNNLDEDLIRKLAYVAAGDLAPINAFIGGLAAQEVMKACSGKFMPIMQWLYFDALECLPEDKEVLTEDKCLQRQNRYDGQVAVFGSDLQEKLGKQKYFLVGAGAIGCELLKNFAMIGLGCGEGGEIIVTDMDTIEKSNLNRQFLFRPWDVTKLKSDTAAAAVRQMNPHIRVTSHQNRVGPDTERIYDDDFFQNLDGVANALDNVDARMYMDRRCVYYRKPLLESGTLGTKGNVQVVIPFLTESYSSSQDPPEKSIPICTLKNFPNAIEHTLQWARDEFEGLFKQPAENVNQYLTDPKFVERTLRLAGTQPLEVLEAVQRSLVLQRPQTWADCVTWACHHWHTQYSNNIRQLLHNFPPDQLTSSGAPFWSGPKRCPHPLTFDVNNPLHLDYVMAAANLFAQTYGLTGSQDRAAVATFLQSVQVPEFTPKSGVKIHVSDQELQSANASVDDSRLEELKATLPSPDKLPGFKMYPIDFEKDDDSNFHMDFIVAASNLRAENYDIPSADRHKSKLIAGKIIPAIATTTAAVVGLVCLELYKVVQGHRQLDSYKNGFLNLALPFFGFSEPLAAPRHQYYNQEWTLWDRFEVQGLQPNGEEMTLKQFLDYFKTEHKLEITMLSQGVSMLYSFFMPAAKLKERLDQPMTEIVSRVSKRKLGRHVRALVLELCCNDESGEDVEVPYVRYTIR

Ube1 [2] = target: T1, Ube1; assay: Competitive inhibition of UB transfer to Ube1; assay type: biochemical
Procedure, shortened: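 Increasing concentrations of test peptide were incubated with 1 µM UB and reacted with Ube1 (E1). UB~E1 thioester conjugate formed in each reaction was measured by Western blot.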

[3] = substrate: CC(C)[C@H](N)C(=O)N[C@@H](Cc1c[nH]c2ccccc12)C(=O)N[C@@H](CCCNC(=N)N)C(=O)N[C@@H](Cc1ccccc1)C(=O)N[C@@H](Cc1c[nH]cn1)C(=O)NCC(=O)NCC(=O)O; assay: ATP-PPi exchange kinetics catalyzed by Ube1; assay type: biochemical, human; settings: other: ATP-PPi exchange catalyzed by Ube1
[4] = substrate: CC(C)[C@H](N)C(=O)N[C@@H](CCC(N)=O)C(=O)N[C@@H](CCCNC(=N)N)C(=O)N[C@@H](Cc1ccc(O)cc1)C(=O)N[C@@H](Cc1c[nH]c2ccccc12)C(=O)NCC(=O)NCC(=O)O; assay: ATP-PPi exchange kinetics catalyzed by Ube1; assay type: biochemical, human; settings: other: ATP-PPi exchange catalyzed by Ube1

IC50 (Ube1 [2]): 172 µM
Molecule: VQRYWGG [P3]

IC50 (Ube1 [2]): 266 µM
Molecule: VWRFHGG [P2]

IC50 (Ube1 [2]): 220 µM
Molecule: VYRFYGG [P4]

Further lines, the molecule ahead of its results:

Molecule: NS(=O)(=O)OC[C@@H]1C[C@@H](n2ccc3c(N[C@H]4CCc5ccccc54)ncnc32)C[C@@H]1O [MLN4924]
anticancer activities (myeloma and lymphoma): promising anticancer activities | inhibition of Nedd8 E1 (Nedd8 E1): potent inhibitor of the Nedd8 E1

Molecule: VLRLRGG [P1]
kcat/K1/2 (Ube1 [1]; ATP-PPi exchange catalyzed by Ube1): 1.28 M⁻¹ s⁻¹ | saturation of Ube1 (Ube1 [1]; at a concentration as high as 500 µM in the ATP-PPi exchange reaction): could not saturate Ube1 | inhibition of UB loading on E1 (Ube1 [2]; at a concentration as high as 1 mM, 1 µM UB, Western blot): cannot significantly inhibit UB loading on E1

B1: Ube1 (Homo sapiens) (protein)
chain: MSSSPLSKKRRVSGPDPKPGSNCSPAQSVLSEVPSVPTNGMAKNGSEADIDEGLYSRQLYVLGHEAMKRLQTSSVLVSGLRGLGVEIAKNIILGGVKAVTLHDQGTAQWADLSSQFYLREEDIGKNRAEVSQPRLAELNSYVPVTAYTGPLVEDFLSGFQVVVLTNTPLEDQLRVGEFCHNRGIKLVVADTRGLFGQLFCDFGEEMILTDSNGEQPLSAMVSMVTKDNPGVVTCLDEARHGFESGDFVSFSEVQGMVELNGNQPMEIKVLGPYTFSICDTSNFSDYIRGGIVSQVKVPKKISFKSLVASLAEPDFVVTDFAKFSRPAQLHIGFQALHQFCAQHGRPPRPRNEEDAAELVALAQAVNARALPAVQQNNLDEDLIRKLAYVAAGDLAPINAFIGGLAAQEVMKACSGKFMPIMQWLYFDALECLPEDKEVLTEDKCLQRQNRYDGQVAVFGSDLQEKLGKQKYFLVGAGAIGCELLKNFAMIGLGCGEGGEIIVTDMDTIEKSNLNRQFLFRPWDVTKLKSDTAAAAVRQMNPHIRVTSHQNRVGPDTERIYDDDFFQNLDGVANALDNVDARMYMDRRCVYYRKPLLESGTLGTKGNVQVVIPFLTESYSSSQDPPEKSIPICTLKNFPNAIEHTLQWARDEFEGLFKQPAENVNQYLTDPKFVERTLRLAGTQPLEVLEAVQRSLVLQRPQTWADCVTWACHHWHTQYSNNIRQLLHNFPPDQLTSSGAPFWSGPKRCPHPLTFDVNNPLHLDYVMAAANLFAQTYGLTGSQDRAAVATFLQSVQVPEFTPKSGVKIHVSDQELQSANASVDDSRLEELKATLPSPDKLPGFKMYPIDFEKDDDSNFHMDFIVAASNLRAENYDIPSADRHKSKLIAGKIIPAIATTTAAVVGLVCLELYKVVQGHRQLDSYKNGFLNLALPFFGFSEPLAAPRHQYYNQEWTLWDRFEVQGLQPNGEEMTLKQFLDYFKTEHKLEITMLSQGVSMLYSFFMPAAKLKERLDQPMTEIVSRVSKRKLGRHVRALVLELCCNDESGEDVEVPYVRYTIR
kcat [3]: 0.0583 ± 0.01 s⁻¹ | kcat/Km [3]: 167 M⁻¹ s⁻¹ | kcat [4]: 0.162 ± 0.0233 s⁻¹ | kcat/Km [4]: 383 M⁻¹ s⁻¹
